# Assay outcomes (PubChem BioAssay)
# PKD1 inh – inhibitors of human PKD1 kinase; Q15139; PKD1 kinase fluorescence polarization assay; inhibition, % (no concentration beside the values); actives 0.056% (n = 200,000); AID 797
# GSH bead fluor – GSH bead compound fluorescence profile; fluorescence (KMESF) at 10 µM; GSH beads flow cytometry, compound fluorescence 488/530 nm; hits give high values; AID 1776; actives 0.25% (n = 190,000); in the data active means fluorescence above about 89;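 further: glutathione beads carrying GST-tagged Bcl family fusion proteins plus one bare bead set; values are compound well signal with DMSO vehicle wells as background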
# Avidin bead fluor – compound fluoresces at 488/530 nm on avidin beads. compound fluorescence 488/530 nm, flow cytometry; hits give high values. fluorescence (KMESF) at 10 µM. actives 0.38% (n = 220,000). AID 1775; in the data active means fluorescence above about 47
# ABCG2 inh – inhibitors of human ABCG2 transporter, ABCB1 counter-screen; IgMXP3 cells, JC-1 efflux, flow cytometry; inhibition, % at 6.6 µM; actives 0.1% (n = 190,000);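 active means inhibition above 80%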;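 further: 0% = DMSO and 100% = nicardipine control wells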
# Target sequence (Q9UNQ0 whole entry, looked up): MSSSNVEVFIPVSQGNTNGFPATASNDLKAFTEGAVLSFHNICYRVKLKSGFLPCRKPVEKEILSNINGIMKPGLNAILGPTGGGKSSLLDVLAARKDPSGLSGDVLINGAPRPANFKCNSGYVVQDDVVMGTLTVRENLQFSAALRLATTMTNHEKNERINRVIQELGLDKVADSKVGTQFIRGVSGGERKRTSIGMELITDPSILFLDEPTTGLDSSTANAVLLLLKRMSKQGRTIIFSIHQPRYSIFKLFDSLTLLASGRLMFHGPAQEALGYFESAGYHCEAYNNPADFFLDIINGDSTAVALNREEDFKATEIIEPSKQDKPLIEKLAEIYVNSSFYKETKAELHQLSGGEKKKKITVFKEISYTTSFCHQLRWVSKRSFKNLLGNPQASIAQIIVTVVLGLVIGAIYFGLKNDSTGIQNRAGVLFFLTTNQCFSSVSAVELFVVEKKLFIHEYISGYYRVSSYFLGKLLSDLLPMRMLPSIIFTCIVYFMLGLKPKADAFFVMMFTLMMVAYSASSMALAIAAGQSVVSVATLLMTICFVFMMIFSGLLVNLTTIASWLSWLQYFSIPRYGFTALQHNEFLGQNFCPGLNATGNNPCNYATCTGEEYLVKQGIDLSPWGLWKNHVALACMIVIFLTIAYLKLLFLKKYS
#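 Test system: ABCG2 IgMXP3 and barcoded ABCB1 CCRF-Adr cell mix; Schedule: cells with compound and JC-1, 10 min at 25 °C, rotating, no wash; Technique: flow cytometry of retained JC-1 fluorescence; Measure: % inhibition of efflux relative to nicardipine and DMSO; Controls: nicardipine high and DMSO low controls.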
# L major viab – reduces viability of Leishmania major promastigotes; resazurin fluorescence viability; inhibition, % at 10 µM; actives 9% (n = 200,000);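 further: promastigotes grown with compound for 44 hours at 28 °C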
# ABCB1 inh – human ABCB1 inhibition, ABCG2 as counter-screen; CCRF-Adr cells, JC-1 efflux, flow cytometry; actives 0.067% (n = 190,000); P08183; inhibition, % at 6.6 µM; AID 1326; in the data active means inhibition above about 40%;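 further: 0% = vehicle and 100% = reference inhibitor; higher value means more JC-1 retained so stronger ABCB1 efflux block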
# Active calls of the source: *; . = no result given. The sample as a whole holds a higher share of hits than the screen did. Unless noted, no stated cut-off is given here; in the data, active means inhibition above about 50%; inactive means the rest.
SMILES,PKD1 inh,GSH bead fluor,Avidin bead fluor,ABCG2 inh,L major viab,ABCB1 inh
CCCCNC(=S)N/N=C/C1=CCC2CC1C2(C)C (centres undefined),-0.1,6,2,-1.5,100.1*,-0.1
O=C(COC(=O)c1c2c(nc3ccccc13)/C(=C/c1ccco1)CC2)NC1CCCC1,-6.4,7,8,3.3,89.1*,.
CC/C(=N\NC(=O)c1ccncc1)C12CC3CC(CC(C3)C1)C2,-4.9,37,6,0.7,88.7*,0.6
O=C(N/N=C\c1ccc([N+](=O)[O-])s1)c1cncc(Br)c1,0.6,15,12,14.5,100.2*,0.0
Cc1nc2ccccc2n1S(=O)(=O)c1ccc(Br)cc1,0.3,7,8,-3.7,69.8*,-0.2
CC1CCc2cc(F)ccc2N1C(=O)C1(C)CC1(Cl)Cl (centres undefined),-4.8,20,14,4.9,0.0,1.6
CCC(C)(C)n1nnnc1C(c1ccc(C)cc1)N1CCCC1 (centres undefined),-3.1,36,15,8.3,64.7*,2.6
Cc1ccc2[nH]c(=O)c(CN(CCc3ccccc3)C(c3nnnn3Cc3ccco3)C(C)C)cc2c1 (centres undefined),.,.,8,.,.,.
CCN(CC)c1ccc(N=Nc2nn(C)c(C)c2[N+](=O)[O-])cc1,-2.7,4,12,5.5,53.0*,1.1
CCCC(NC(=S)NCC1CCCO1)C12CC3CC(CC(C3)C1)C2 (centres undefined),-1.6,72,9,-0.6,33.1,-0.1
N#CC1(NC(=O)CN2CCN(S(=O)(=O)c3ccccc3F)CC2)CCCC1,.,.,4,.,.,.
CCOC(=O)C1=C(C)Nc2nc(=S)[nH]n2C1c1ccc(Cl)cc1 (centres undefined),-0.3,23,10,-2.6,94.4*,-1.3
COc1ccc(-c2noc(Cc3ccc(Cl)cc3)n2)cc1OC,3.1,28,67*,5.1,9.7,0.9
O=S(=O)(N/N=C\C=C\c1ccccc1)c1ccc(Br)cc1,-3.0,12,35,6.8,96.7*,0.9
CC(C)(C)NC(=O)c1ccc(NC(=O)CSc2ccccc2)cc1,-3.2,16,8,1.2,0.7,-0.1
C[C@@H]1CN(C2CCN(Cc3nc(CC4CC4)no3)CC2)C[C@H](C)O1,-3.1,11,8,0.5,85.5*,0.0
CCc1nc(N=Nc2c(O)[nH]c3ccccc23)c2c3c(sc2n1)CCC3,-0.1,4,12,-2.6,82.5*,0.9
CCOC(=O)c1c(NC(=O)CN2C(=O)NC(C)(c3ccccc3)C2=O)sc(C)c1C (centres undefined),1.6,4,13,27.1,70.0*,1.6
OC[C@@H](O)[C@H](O)C(/C=N/Nc1ccccc1)=N\Nc1ccccc1,.,.,8,.,.,.
COc1cccc(-c2nnc(NC(C)=O)o2)c1,.,.,9,.,.,.
C(=N\c1nc2ccccc2n1CCN1CCCCC1)/c1ccc2c(c1)OCO2,1.7,24,11,1.4,2.2,0.3
Clc1ccc(C2CC(c3ccco3)n3ncnc3N2)cc1Cl (centres undefined),-10.9,16,7,0.5,51.4*,-0.1
Cn1cc(Br)c(C(=O)NNC(=O)Nc2ccccc2C(F)(F)F)n1,0.4,18,9,2.7,-6.5,0.2
O=C(N/N=C/c1ccc(-c2ccccc2[N+](=O)[O-])o1)c1cccnc1,0.3,12,29,5.9,95.0*,0.7
O=c1c(C/C=C/c2ccccc2)c(O)ccn1CCc1c[nH]c2ccccc12,10.6,11,7,1.3,-1.8,0.4
SMILES,PKD1 inh,GSH bead fluor,Avidin bead fluor,ABCG2 inh,L major viab,ABCB1 inh
COc1ccc(/C=C/C(=O)C(C(N)=O)=C2SCCS2)cc1,1.6,9,3,-1.2,44.4,-0.6
COCCn1c(SCC(=O)Nc2ccc3c(c2)OCCO3)nnc1-c1c[nH]c2ccccc12,-0.4,30,11,1.6,-2.0,-0.2
Cc1ccc(NC(=S)N(CCN(C)C)Cc2cc3cc(C)cc(C)c3[nH]c2=O)cc1,3.0,13,12,0.9,79.2*,0.1
O=C(NC1CCCC1)c1cccc(NC(=O)c2ccco2)c1,-8.4,11,18,0.8,85.8*,0.2
COc1ccc(OCC(O)CNC(=O)c2cccs2)cc1 (centres undefined),.,.,4,.,.,.
COc1ccc(C2SCCN2C(=S)Nc2cccc(C(F)(F)F)c2)cc1 (centres undefined),-5.3,18,20,17.1,96.2*,0.8
O=S1(=O)Nc2c(ccc3cccnc23)-c2ccccc21,8.9,35,9,4.3,99.4*,-0.5
O=C(Cn1c(=O)oc2cc(S(=O)(=O)N3CCCCC3)ccc21)N1CCc2ccccc21,-15.5,18,7,-3.2,6.0,-3.0
N#CC(C(=O)OC1CCCCC1)c1nc2ccccc2nc1N1CCOCC1 (centres undefined),-7.2,4,110*,0.0,28.9,1.5
CCOC(=O)/C(=C/c1ccco1)NC(=O)c1ccc(Br)o1,7.3,12,4,5.3,-0.2,1.6
COc1ccccc1NNC(=O)c1cccnc1Oc1ccccc1,.,.,7,.,.,.
Cc1ccc(-n2cc(CN3CCC(O)(c4ccccn4)CC3)c(-c3ccc(F)cc3)n2)cc1,-6.8,19,10,2.2,72.6*,1.9
CC(=O)Nc1ccc(NC(=O)C2CCCN2/C=C/C(=O)C(F)(F)F)cc1 (centres undefined),-3.1,14,11,-1.3,1.2,-0.2
CNC(=O)/C(C#N)=C/c1c(N(Cc2ccccc2)Cc2ccccc2)nc2ccccn2c1=O,0.1,20,13,4.1,16.8,4.1
COc1nc(NCCO)nc(Nc2ccccc2F)n1,8.0,21,11,5.5,-1.4,1.0
COc1ccc(C(=O)OCC(=O)c2ccc(C3CCCCC3)cc2)cc1,-0.2,22,33,2.6,-1.4,0.3
CC1CCCCC1NC(=O)COC(=O)c1c2c(nc3ccccc13)/C(=C/c1ccco1)CC2 (centres undefined),-9.8,5,1,-3.9,33.8,-0.4
CCNc1ccc(C(=O)NN=C2CCCC2)cc1[N+](=O)[O-],-6.0,12,9,1.3,-4.6,-0.9
Cc1ccc(Cl)cc1NC(=O)c1cc2ccccc2cc1O,.,.,3,.,.,.
Fc1cccc(NC(=S)NCc2ccccn2)c1,-10.6,8,7,.,62.5*,.
Cc1ccc(CNC(=O)NC23CC4CC(CC(C4)C2)C3)cc1,-8.1,12,5,-0.2,1.4,0.1
